{"source": "ChEMBL document CHEMBL1123285", "about": "“Substituted 1-benzylimidazole-2-thiols as potent and orally active inhibitors of dopamine beta-hydroxylase” (J Med Chem, 1986)", "key": {"[1]": {"test": "Ratio of dopamine to that of NE levels in mesenteric artery measured at 50 mg/kg po", "assay_type": "functional"}, "[2]": {"target": "T1, Dopamine beta-hydroxylase (Bos taurus, UniProt P15101)", "T1 sequence (P15101 whole entry)": "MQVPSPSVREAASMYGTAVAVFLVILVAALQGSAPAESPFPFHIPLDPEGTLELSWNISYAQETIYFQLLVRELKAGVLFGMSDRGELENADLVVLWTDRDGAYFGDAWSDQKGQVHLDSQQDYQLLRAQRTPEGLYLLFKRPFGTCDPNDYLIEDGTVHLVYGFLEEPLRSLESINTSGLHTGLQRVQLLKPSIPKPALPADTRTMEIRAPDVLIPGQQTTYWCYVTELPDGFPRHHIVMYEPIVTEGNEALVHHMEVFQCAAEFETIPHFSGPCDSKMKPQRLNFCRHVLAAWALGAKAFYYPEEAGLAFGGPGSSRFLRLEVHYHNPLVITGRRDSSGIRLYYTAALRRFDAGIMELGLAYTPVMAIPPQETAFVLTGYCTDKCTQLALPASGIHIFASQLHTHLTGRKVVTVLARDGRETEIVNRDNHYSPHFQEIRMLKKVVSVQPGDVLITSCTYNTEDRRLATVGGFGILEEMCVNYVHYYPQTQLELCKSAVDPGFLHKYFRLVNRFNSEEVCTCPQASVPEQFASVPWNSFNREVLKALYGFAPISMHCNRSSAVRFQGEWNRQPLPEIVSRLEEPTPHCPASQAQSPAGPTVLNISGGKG", "test": "Binding affinity towards Dopamine beta hydroxylase using tyramine substrate at pH 4.5 in the absence of fumarate", "summary_of_the_method": "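Homogeneous bovine DBH (sp act. 30–42 U/mg at pH 5.0), tyramine as substrate, pH 4.5, no fumarate. Conditions: 50 mM sodium acetate, ionic strength 0.2, 200 μg/mL bovine catalase, 10 μM Cu²⁺, 10 mM ascorbic acid, 37 °C. Km apparent for tyramine 3.0 mM. Ki fitted with Cleland programs; mean ± SEM.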"}, "Rattus norvegicus [3]": {"tested_on": "Rattus norvegicus", "test": "In vivo evaluation ot the compound in spontaneously hypertensive rats for the mean arterial blood pressure", "assay_type": "functional", "summary_of_the_method": "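Conscious SHR anesthetized with Brevital Na (10 mg/kg, iv) and femoral artery cannulated to a pressure transducer. After 1-h recovery, baseline MAP taken every 15 min for 1 h. Dosed 50 mg/kg ip unless noted, then MAP recorded every 15–30 min for 4 h. Value at 150 min postdose, mean ± SEM.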"}, "[4]": {"test": "Ratio of dopamine to that of NE levels in mesenteric artery measured at 25 mg/kg po", "assay_type": "functional", "summary_of_the_method": "(§1)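 Spontaneously hypertensive rats (N = 5) got two oral doses about 18 h apart, either vehicle (5% PEG 400 in 1% methocel) or drug in vehicle, and were killed 2 h after the second dose. The mesenteric artery was homogenized. Dopamine and NE were measured by catechol O-methyltransferase methylation with [methyl-3H]-S-adenosylmethionine, then chromatographic separation and scintillation counting. Values are mean ± SEM.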"}, "[5]": {"test": "Ratio of dopamine to that of NE levels in mesenteric artery measured at 100 mg/kg po", "assay_type": "functional", "summary_of_the_method": "as §1"}, "Rattus norvegicus [6]": {"tested_on": "Rattus norvegicus", "test": "DBH inhibitory activity was measured as NE levels in mesenteric artery at dose of 50 mg/kg, po", "assay_type": "functional, organism-based", "set-up": "dose 50 mg/kg", "summary_of_the_method": "(§2)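 SHR (N = 5) dosed orally twice, about 18 h apart, with vehicle (5% PEG 400 in 1% methocel) or drug at the stated dose. Killed 2 h after the second dose. Mesenteric artery homogenized. Catecholamines measured by COMT methylation with [methyl-3H]-S-adenosylmethionine, chromatographic separation of methylated amines and scintillation counting. Mean ± SEM.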"}, "[7]": {"test": "In vivo evaluation ot the compound in spontaneously hypertensive rats for the catecholamine levels by taking the ratio of copamine to norepinephrine", "assay_type": "functional", "summary_of_the_method": "as §1"}, "Rattus norvegicus [8]": {"tested_on": "Rattus norvegicus", "test": "DBH inhibitory activity was measured as NE levels in mesenteric artery at dose of 25 mg/kg, po", "assay_type": "functional, organism-based", "set-up": "dose 25 mg/kg", "summary_of_the_method": "as §2"}, "Rattus norvegicus [9]": {"tested_on": "Rattus norvegicus", "test": "DBH inhibitory activity was measured as dopamine levels in mesenteric artery at dose of 25 mg/kg, po", "assay_type": "functional, organism-based", "set-up": "dose 25 mg/kg", "summary_of_the_method": "as §2"}, "Rattus norvegicus [10]": {"tested_on": "Rattus norvegicus", "test": "DBH inhibitory activity was measured as dopamine levels in mesenteric artery at dose of 25 mg/kg, po.", "assay_type": "functional, organism-based", "set-up": "dose 25 mg/kg", "summary_of_the_method": "as §2"}, "Rattus norvegicus [11]": {"tested_on": "Rattus norvegicus", "test": "DBH inhibitory activity was measured as dopamine levels in mesenteric artery at dose of 100 mg/kg, po", "assay_type": "functional, organism-based", "set-up": "dose 100 mg/kg", "summary_of_the_method": "as §2"}, "Rattus norvegicus [12]": {"tested_on": "Rattus norvegicus", "test": "DBH inhibitory activity was measured as NE levels in mesenteric artery at dose of 100 mg/kg, po", "assay_type": "functional, organism-based", "set-up": "dose 100 mg/kg", "summary_of_the_method": "as §2"}, "[13]": {"test": "In vivo evaluation ot the compound in spontaneously hypertensive rats for the catecholamine levels by taking the ratio of dopamine to norepinephrine", "assay_type": "functional", "summary_of_the_method": "as §2"}}, "note": "pKi: −log10 of the molar value."}
{"smiles": "CCCCc1ccc(C(=O)O)nc1", "note": "[FUSARIC ACID]", "values": [{"measurement": "Ratio", "setting": "[1]", "result": 0.109}, {"measurement": "pKi", "setting": "[2]", "result": 6.83}]}
{"smiles": "Oc1ccc(Cn2cc[nH]c2=S)cc1", "values": [{"measurement": "MAP", "setting": "Rattus norvegicus [3]", "result": 137, "unit": "mmHg"}]}
{"smiles": "Fc1cc(F)cc(Cn2cc[nH]c2=S)c1", "values": [{"measurement": "Ratio", "setting": "[4]", "result": 0.155}, {"measurement": "Ratio", "setting": "[1]", "result": 0.204}, {"measurement": "Ratio", "setting": "[5]", "result": 0.378}, {"measurement": "Level", "setting": "Rattus norvegicus [6]", "result": "4 µg of tissue"}, {"measurement": "MAP", "setting": "Rattus norvegicus [3]", "result": 105, "unit": "mmHg"}, {"measurement": "Ratio", "setting": "[7]", "result": 0.208}, {"measurement": "Level", "setting": "Rattus norvegicus [8]", "result": "4.94 µg of tissue"}, {"measurement": "Level", "setting": "Rattus norvegicus [9]", "result": "0.3 µg of tissue"}, {"measurement": "Level", "setting": "Rattus norvegicus [10]", "result": "0.765 µg of tissue"}, {"measurement": "Level", "setting": "Rattus norvegicus [11]", "result": "1.06 µg of tissue"}, {"measurement": "pKi", "setting": "[2]", "result": 7.39}, {"measurement": "Level", "setting": "Rattus norvegicus [12]", "result": "3.05 µg of tissue"}]}
{"smiles": "Oc1c(F)cc(Cn2cc[nH]c2=S)cc1F", "values": [{"measurement": "MAP", "setting": "Rattus norvegicus [3]", "result": 137, "unit": "mmHg"}, {"measurement": "Ratio", "setting": "[13]", "result": 0.082}, {"measurement": "pKi", "setting": "[2]", "result": 8.24}]}
